A selection: hits, their analogues and other compounds. The true share with any hit is near 2.4%.
Casp6 inh – inhibitors of human caspase-6; P55212; purified caspase-6, Z-VEID-R110 cleavage fluorescence; inhibition, % at 12.5 µM; hit rate 0.53% among 350,000; AID 686996;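 active means mean inhibition across replicates at least about 35%, with every replicate also reaching that limit, limit read from the data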;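 further: 0% = median of neutral control wells and 100% = no fluorescence left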
Target sequence (P55212 24-179 limits assumed): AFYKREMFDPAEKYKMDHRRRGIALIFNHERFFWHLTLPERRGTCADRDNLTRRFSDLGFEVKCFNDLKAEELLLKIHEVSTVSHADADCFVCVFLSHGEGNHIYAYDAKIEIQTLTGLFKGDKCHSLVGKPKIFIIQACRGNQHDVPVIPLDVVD
Target sequence (P55212 194-293 limits assumed): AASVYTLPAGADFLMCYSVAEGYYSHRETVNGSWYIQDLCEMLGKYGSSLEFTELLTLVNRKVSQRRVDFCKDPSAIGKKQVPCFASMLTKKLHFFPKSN
ARNT-TACC3 inh – ARNT/TACC3 interaction disruption; AlphaScreen His-ARNT PAS-B/GST-TACC3 binding, luminescence; TACC3 fragment carries E629A point mutation; inhibition, % at 9.99 µM; hit rate 0.66% among 390,000;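 active means mean inhibition of replicates at least 50% and at least half of replicates each reaching 50%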;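 further: 0% = complete ARNT plus TACC3 wells and 100% = ARNT alone without TACC3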
S100A4 inh HTS – inhibitors of human S100A4 binding to myosin IIA peptide | inhibition, % at 10.7 µM | P26447 | S100A4/TAMRA-MyoIIA peptide fluorescence polarization | hit rate 0.14% among 360,000;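 active means mean inhibition of at least 70% across replicates, with every replicate also reaching that level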
Target sequence (P26447 whole entry, looked up): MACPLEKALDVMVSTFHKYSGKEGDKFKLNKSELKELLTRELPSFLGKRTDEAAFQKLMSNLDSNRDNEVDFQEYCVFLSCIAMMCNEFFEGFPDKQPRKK
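Material: S100A4 monomer protein / Buffer or medium: 50 mM HEPES pH 7.2, 10 mM CaCl2, 100 mM KCl / Times: 5 min incubation before reading / Benchmarks: neutral control DMSO, positive control TFP / Reagent: labelled myosin peptide probe, 5 nM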
ERAP1 inh – inhibitors of human ERAP1 aminopeptidase; Q9NZ08; recombinant ERAP1, Leu-AMC fluorescence, 60 min; inhibition, % at 10.7 µM; hit rate 0.15% among 340,000; AID 652197;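 active means mean replicate inhibition of at least 30%, or all replicates individually reaching that 30% level; inactive means mean below 30% and not every replicate reaching it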;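 further: 0% = neutral control wells and 100% = L-leucinethiol positive control wells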
Ecoli rRNA inh – inhibits bacterial ribosomal RNA function over humanized ribosomes; AID 720706; hit rate 1.6% among 350,000; E. coli WT GFP vs humanized-ribosome RFP mutants, fluorescence, 24 h; hits give low values; DMSO median 0, no signal -100; GFP signal change (wild-type ribosome), % (test concentration not listed);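 active means significant combined selectivity score with lowered wild-type GFP, culture density cut under 30%, mutant RFP and density less affected; inactive means any of these conditions unmet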
PGC1a acetyl inh – lowers PGC1a acetylation signal in U2OS cells; hit rate 0.17% among 350,000; AID 651687; AlphaScreen anti-acetyl-lysine; with virally co-expressed GCN5 acetyltransferase; inhibition, % at 15.6 µM;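 active means every replicate shows inhibition of at least 40%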;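 further: 0% = neutral control wells and 100% = positive control wells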
Starred values were filed as active, the others as inactive; nt = no result given.

SMILES | Casp6 inh | ARNT-TACC3 inh | S100A4 inh HTS | ERAP1 inh | Ecoli rRNA inh | PGC1a acetyl inh
Cn1cc(/C=C/C(=O)N2CCCC(C(=O)c3cccc(C(F)(F)F)c3)C2)cn1 (stereo not drawn) | -0.3 | nt | 0.7 | 1.4 | -29.1* | 0.7
CC(Nc1ncnc2ccccc12)c1ccccc1 (stereo not drawn) | -0.2 | nt | -0.2 | 0.4 | -29.7* | nt
CCn1c(=N)n(CC(=O)C(C)(C)C)c2ccccc21 | -1.9 | 2.9 | -7.1 | -3.3 | -22.6* | -5.8
Cc1ccc(NC(=O)CSc2ccc(-c3ccccn3)nn2)cc1 | -3.6 | 29.6 | -0.6 | 0.0 | 11.9 | 5.2
CCC(=O)Nc1ccc(Cl)c(NC(=S)NC(=O)COc2ccc(Cl)cc2)c1 | nt | -6.7 | nt | nt | nt | nt
COc1ccc2nc(-c3ccco3)c(-c3ccco3)nc2c1 | 47.1* | 22.4 | -4.5 | 12.2 | -4.6 | -1.6
COc1ccc(-c2cncnc2N)cc1OC | 1.8 | nt | 11.6 | 1.7 | -5.2 | 28.4
O=C(c1ccc2c(c1)OCO2)N1CC(=O)N2[C@H](CO)[C@@H](c3ccc(C#CC4CCCC4)cc3)[C@@H]2C1 | 4.1 | nt | -11.2 | 1.1 | 2.1 | -9.2
O=S1(=O)N[C@H](Cc2ccccc2)COc2cc(N3CCCCC3)ccc21 | -1.7 | nt | -8.0 | -5.1 | -2.2 | nt
O=[N+]([O-])c1ccccc1S(=O)(=O)Nc1nc2ccccc2s1 | 43.8* | 0.5 | -6.8 | -0.6 | 3.6 | -2.0
CCCC#Cc1cnc2c(c1)C(=O)N([C@@H](C)CO)C[C@@H](C)[C@@H](CN(C)S(=O)(=O)c1ccccc1)O2 | 4.4 | -3.2 | 5.5 | 5.3 | 3.0 | 2.4
O=C(CCOc1ccccc1)N1CCN(S(=O)(=O)c2ccccc2F)CC1 | 48.2* | 0.1 | 1.4 | 2.7 | -4.3 | -1.7
CN(C)c1ccc(/C(=N\O)C(F)(F)F)cc1 | -0.9 | -1.2 | 0.6 | -0.7 | -30.9* | -10.6
Cc1cc(/C=c2\sc3nc4ccccc4n3c2=O)c(C)n1-c1ccc(C(=O)O)cc1 | 15.8 | 0.6 | -6.5 | -9.6 | -12.3 | 11.9
COc1ccccc1CNC(=O)CSc1ccccc1 | -1.3 | -9.4 | -26.8 | 0.8 | -12.9 | nt
COc1ccc(CN2CC3(CCN(C(C)=O)CC3)c3c(n(C)c4cc(OC)ccc34)[C@H]2CO)cc1 | nt | nt | nt | nt | 1.7 | nt
COCC(=O)N(C)C[C@H]1Oc2cc(C#CC(C)C)ccc2S(=O)(=O)N([C@@H](C)CO)C[C@@H]1C | nt | 8.8 | nt | nt | 1.4 | 2.9
Cc1cc(C)cc(NC(=O)c2cc(Cl)sc2Cl)c1 | nt | -3.6 | nt | nt | nt | nt
CC(C)=NNc1nc(-c2ccc([N+](=O)[O-])cc2)cs1 | 5.5 | 2.8 | -7.1 | 0.2 | -34.5* | -0.8
C[C@@H]1CN([C@@H](C)CO)C(=O)c2cc(-c3ccc(F)cc3)cnc2O[C@@H]1CN(C)C(=O)c1ccncc1 | nt | nt | nt | nt | 2.5 | -8.7
CC(C)NC(=O)N1C2CN(CC(F)(F)F)CC1C2c1ccc(Br)cc1 (stereo not drawn) | nt | nt | nt | nt | -1.7 | nt
COC(=O)c1c(C(=O)OC)c(-c2ccc(Cl)c(Cl)c2)n2c1CCC2 | 3.4 | 5.7 | -0.5 | 2.9 | -29.4* | -0.3
Cc1noc(C)c1NC(=O)Nc1ccc2c(c1)C(=O)N([C@H](C)CO)C[C@H](C)[C@@H](CN(C)Cc1ccc(C(=O)O)cc1)OCCCC[C@@H](C)O2 | nt | -4.5 | nt | nt | -0.2 | 10.2
S=C(NCc1ccco1)N/N=C/c1ccc(Cl)cc1 | 1.1 | 1.6 | -6.8 | 0.9 | -38.7* | nt
O=C(COc1ccc2ccccc2c1)NNC(=O)c1cnccn1 | nt | 3.6 | nt | nt | nt | nt
COc1cccc(NC(=O)C2CCN(S(=O)(=O)c3ccccc3)CC2)c1 | 0.5 | 46.6* | -7.2 | -0.7 | -3.4 | -4.5
